Shown are actives, neighbours in structure and some others; about 5.1% of the full set was active somewhere.
STAT3 blocker: inhibitors of IL-6 induced STAT3 signaling. 190,000 tested, 0.89% active. inhibition, % at 5.5 µM. U3A cells, IL-6 STAT3-luciferase reporter, luminescence; host cell line lacks STAT1. AID 862;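 active means inhibition above the mean inhibition across all screened compounds plus 3 SD, cut at about 44% in these data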;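 further: 0% = DMSO only wells and 100% = 100 µM nifuroxazide control wells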
NF-kB expr up: NF-kB expression increase, human neuronal cells; NF-kB reporter expression; hits give high values; fold change at 12.5 µM; 190,000 tested, 1.6% active; in the data active means fold change above about 3.3
APP 5'UTR act: activates APP 5'UTR luciferase reporter | SH-SY5Y APP 5'UTR luciferase reporter, luminescence; zero percent = DMSO vehicle wells | activation, % at 2 µM | 190,000 tested, 1% active | AID 1276;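 active means activation above a set limit, based on mean plus 3 SD of controls, cut at about 140% in these data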
STAT3 activator: activators of IL-6 induced STAT3 signaling | U3A cells, IL-6 STAT3-luciferase reporter, luminescence; 100% = signal with IL-6 EC80 alone | activation (% of control), % at 5.6 µM | 190,000 tested, 0.91% active | AID 871;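 active means activation above the screen-wide mean of compound activation plus 3 SD, cut at about 130% in these data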;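 further: 0% = background luminescence of wells with medium and substrate only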
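Material: human STAT1-deficient U3A cells with stable STAT3-luciferase reporter / Probe or stimulus: IL-6 stimulus at 33 ng/mL final / Schedule: 1 h compound pre-exposure, 6 h IL-6 stimulation, 37 °C / Technique: luminescence / Read-out basis: percent of IL-6-only median luminescence / Control set: IL-6-only high control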
STAT1 blocker: STAT1 signaling inhibition | NIH 3T3 STAT1-luciferase reporter, IFN-gamma, luminescence | inhibition, % at 5.5 µM | 200,000 tested, 0.35% active | AID 920;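 active means inhibition above a set limit, the mean inhibition across all tested compounds plus 3 SD, cut at about 34% in these data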;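 further: 0% = IFN-gamma with DMSO and 100% = IFN-gamma with 300 µM nifuroxazide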
STAT1 activator: increases IFN-gamma driven STAT1 reporter signal; NIH 3T3 STAT1-luciferase reporter, luminescence; 100% = IFN-gamma alone, no compound; activation (% of control), % at 5.5 µM; 200,000 tested, 2.6% active;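 active means activation above the screen-wide mean activation plus 3 SD, cut at about 130% in these data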;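 further: raw ratio to IFN-gamma control signal so 100% means no change and 0% no light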
An asterisk follows results filed as active; x = not tested or not shown.

SMILES	STAT3 blocker	NF-kB expr up	APP 5'UTR act	STAT3 activator	STAT1 blocker	STAT1 activator
O=C(NCCCn1ccnc1)c1ccc(S(=O)(=O)N2CCOCC2)cc1	11.6	3.97*	-6.3	96.6	-0.3	99.0
COc1ccc(-c2cc(-c3cc(C)ccc3O)[nH]n2)cc1	-42.1	17.7*	62.0	139.6*	-52.7	146.3*
CCOc1ccc(C(=O)Nc2ccccc2-c2ccccc2)cc1Cl	26.0	1.18	0.0	83.2	-1.4	101.3
CN(C)c1ccc(/C=C/c2ccc3c4ccccc4ccc3[n+]2-c2ccccc2)cc1	80.8*	0.36	-83.2	34.9	46.2*	56.4
CCN(CC)C(=O)c1c(NC(=O)c2ccccc2)sc(C)c1C	0.8	0.98	-5.4	99.2	3.5	97.5
COc1cccc(/C=C/C(=O)OCC(=O)Nc2ccc(N3CCOCC3)cc2)c1OC	2.8	1.08	12.4	101.8	-9.1	108.4
Cn1c(NC(=O)/C=C/c2ccccc2)cc(=O)n(C)c1=O	-9.5	1.94	47.0	107.7	-42.9	139.0*
O=C(CSC1=NCCN1)Nc1cccc([N+](=O)[O-])c1	3.0	0.82	2.4	99.2	-37.3	133.0*
O=C(c1cc(COc2c(F)cccc2F)on1)N1CCc2ccccc2C1	13.5	1.24	9.6	90.4	-1.6	99.8
COC(=O)Cc1ccc(NC(=O)c2ccc(C)c(C)c2)cc1	8.5	3.92*	21.2	95.7	-35.7	132.8*
O=C(O)CCC(=O)Nc1ccccc1Oc1ccccc1	2.2	1.64	2.0	106.7	4.4	96.2
Cc1ccc(NC(=O)CSc2ccc3nnc(CCNC(=O)c4ccccc4)n3n2)c(C)c1	5.7	0.98	-7.0	94.0	-5.0	104.6
CCN(CC)C(=O)CSc1ncnc2sc(-c3ccccc3)cc12	-11.4	1.61	32.2	110.7	-11.9	111.0
O=C1c2ccccc2C(=O)N1CCSc1ccccc1	-2.3	3.13	61.5	104.9	-41.5	138.1*
CCCCN(C)C(=O)c1cc2cc([N+](=O)[O-])cc(OC)c2oc1=O	1.9	1.17	1.7	101.4	2.2	96.9
COc1ccccc1C(=O)CSc1ccccn1	14.1	1.74	19.6	91.5	-25.3	121.5
Cc1cccc(/C(N)=N/OC(=O)c2ccco2)c1	24.4	6.42*	162.7*	82.1	-10.5	109.7
COc1ccccc1/C=C/C(=O)Nc1cccc(C(C)=O)c1	9.2	1.04	26.0	95.9	-11.1	108.7
Fc1cccc(Cc2noc(CN3CCCCC3c3ccccn3)n2)c1 (stereo unspecified)	0.0	1.01	-0.7	103.0	-5.7	104.1
CCOC(=O)C(=CNc1cc(C)ccn1)C(=O)OCC	1.5	1.05	1.6	99.5	7.0	93.7
COc1ccc(N2CC(O)=C(c3nc4ccccc4s3)C2=N)cc1	-3.9	1.15	14.1	108.4	-10.2	109.3
CCSc1nnc(CSc2ncccn2)n1C	9.3	x	10.7	96.2	-0.5	98.8
O=C(Nc1ccc(F)cc1)c1ccccc1F	14.9	1.73	52.5	86.6	-10.7	109.9
O=C(/C=C/c1ccc2c(c1)OCO2)Nc1nc2ccccc2s1	-1.7	1.14	156.3*	97.2	-50.7	146.2*
CC(=O)c1c(C)[nH]c(C(=O)NCCc2ccccc2)c1C	9.9	3.44*	131.4	96.0	-53.7	149.2*
SMILES	STAT3 blocker	NF-kB expr up	APP 5'UTR act	STAT3 activator	STAT1 blocker	STAT1 activator
COc1ccc(C)cc1NC(=O)c1cnc2scc(C)n2c1=O	10.6	1.09	2.1	90.7	-5.2	102.1
C1CCC(C23CC4CC(CC(C4)C2)C3)NC1 (stereo unspecified)	3.6	1.33	-7.6	97.9	-0.7	100.7
c1coc(-c2ccnc3ncnn23)c1	9.2	1.26	-1.7	94.0	-0.1	100.6
CC(=O)N1CCc2cc(NC(=O)c3ccc(C)cc3)ccc21	29.1	3.65*	2.0	78.0	-29.7	131.0*
CC(C)CC1c2[nH]c3ccccc3c2CCN1C(=O)c1cnccn1 (stereo unspecified)	-61.0	2.98	90.2	170.8*	-51.5	146.0*
Cc1ccc(-c2nnc(-c3cccc(Br)c3)o2)cc1	-19.1	3.67*	109.1	119.9	-26.0	122.1
C/C(=N\NC(=O)CCc1ccc(S(=O)(=O)N2CCOCC2)cc1)c1ccccc1Cl	2.3	1.02	6.2	101.4	7.0	93.1
N=C1C(c2nc3ccccc3s2)=C(O)CN1c1ccccc1	3.8	1.61	17.4	103.1	-55.0	149.0*
O=C(COc1ncnc2ccccc12)c1ccc(Cl)cc1	12.7	1.2	29.9	95.6	-38.4	133.8*
CCC(=O)Nc1ccc(OCc2nc3ccccc3s2)cc1	-37.9	4.16*	215.9*	131.6	-36.0	134.5*
O=C(Nc1ccccn1)c1sc2cccc(F)c2c1Cl	35.4	5.67*	179.2*	71.6	15.2	84.4
CC(=O)Nc1ccc(-c2csc(Nc3cc(C)ccn3)n2)cc1	24.1	1.15	40.5	87.5	-44.1	139.5*
CCC(=O)Nc1cccc(-c2nnc(SCC(=O)c3ccccc3)n2C)c1	-9.7	2.82	99.5	109.0	-53.6	148.5*
CCOC(=O)c1c(C)[nH]c(C(=O)COC(=O)[C@H](C)NC(=O)c2ccccc2Cl)c1C	9.1	1.63	36.0	96.5	-8.0	107.3
COc1ccc(NC(=O)/C=C/c2ccc3c(c2)OCO3)cc1	15.2	3.22	72.6	88.3	-35.0	130.9*
Cc1ccccc1-n1cc(CNC(=O)CCc2nnc(CCc3ccccc3)o2)cn1	11.4	1.17	9.7	93.9	0.0	98.5
Cc1cccc(CSc2cccc3cccnc23)c1	-17.4	2.96	-34.7	114.8	-51.4	145.9*
Cc1cccc(NC(=O)CCSc2ccccn2)c1	-6.7	1.52	16.4	107.8	-6.7	106.0
Cc1ccsc1/C=N/NC(=O)Cn1cnc2ccccc21	7.4	1.11	-9.3	93.2	-7.3	106.5
Cc1ccc(-n2c(C)cc(C(=O)CSc3nncs3)c2C)cc1	27.5	5.42*	139.2*	81.5	-30.7	129.4*
CCOC(=O)c1cnc(-c2ccccc2)nc1N	-1.4	4.95*	125.9	103.0	-55.6	145.6*
Nc1nc(-c2c[nH]c3ccccc23)cs1	0.6	0.42	12.9	104.3	7.2	93.4
Cc1occc1C(=O)N=Nc1c(O)n(C)c2ccccc12	-24.7	3.05	111.6	120.8	-55.2	149.2*
Cc1ccc(CCC(=O)Nc2ccccc2F)s1	23.2	2.24	102.8	86.1	-42.5	136.6*
Nc1c(C(=O)N2CCCC2)sc2nc3c(cc12)CCCCCC3	-2.6	1.84	131.7	103.7	-50.3	146.8*

Screening results: PubChem, several laboratories
